# In ChEMBL document CHEMBL1158173, “Carbodithioic acid esters of fluoxetine, a novel class of dual-function spermicides” (2008):
# Activity calls are given as the source filed them. The rule behind the calls is not given here.
# System: Sporothrix schenckii
# Experiment: Antifungal activity against Sporothrix schenckii after 48 hrs by broth microdilution technique
# Assay type: functional
# Conditions: not given
Structure (SMILES),MIC,Activity
CN(C)CCSC(=S)N(C)CCC(Oc1ccc(C(F)(F)F)cc1)c1ccccc1 (centres undefined),12.5 µg/mL,
CNCCC(Oc1ccc(C(F)(F)F)cc1)c1ccccc1 (centres undefined) [FLUOXETINE],50 µg/mL,
CN(CCC(Oc1ccc(C(F)(F)F)cc1)c1ccccc1)C(=S)SCC(O)CN1CCCC1 (centres undefined),50 µg/mL,
CCN(CC)CC(O)CSC(=S)N(C)CCC(Oc1ccc(C(F)(F)F)cc1)c1ccccc1 (centres undefined),,inactive
Cc1ncc([N+](=O)[O-])n1CCO [METRONIDAZOLE],,inactive
CN(CCC(Oc1ccc(C(F)(F)F)cc1)c1ccccc1)CC(O)CSC(=S)N(C)Cc1ccccc1 (centres undefined),,inactive
CN(CCC(Oc1ccc(C(F)(F)F)cc1)c1ccccc1)CC(O)CSC(=S)N1CCCCC1 (centres undefined),,inactive
CN(CCC(Oc1ccc(C(F)(F)F)cc1)c1ccccc1)CC(O)CSC(=S)N1CCCCCC1 (centres undefined),,inactive
CN(CCC(Oc1ccc(C(F)(F)F)cc1)c1ccccc1)C(=S)SCCN1CCOCC1 (centres undefined),,inactive
CN(CCC(Oc1ccc(C(F)(F)F)cc1)c1ccccc1)C(=S)SCC(O)CN1CCOCC1 (centres undefined),,inactive
CN(CCC(Oc1ccc(C(F)(F)F)cc1)c1ccccc1)C(=S)SCC(O)CN1CCCCC1 (centres undefined),,inactive
CN1CCN(CC(O)CSC(=S)N(C)CCC(Oc2ccc(C(F)(F)F)cc2)c2ccccc2)CC1 (centres undefined),25 µg/mL,

# System: Candida parapsilosis
# Experiment: Antifungal activity against Candida parapsilosis ATCC 22019 after 48 hrs by broth microdilution technique
# Assay type: functional
# Conditions: not given
row,Structure (SMILES),Activity
1,Cc1ncc([N+](=O)[O-])n1CCO [METRONIDAZOLE],inactive
2,CN(CCC(Oc1ccc(C(F)(F)F)cc1)c1ccccc1)CC(O)CSC(=S)N(C)Cc1ccccc1 (centres undefined),inactive
3,CN(CCC(Oc1ccc(C(F)(F)F)cc1)c1ccccc1)CC(O)CSC(=S)N1CCCCC1 (centres undefined),inactive
4,CN(CCC(Oc1ccc(C(F)(F)F)cc1)c1ccccc1)CC(O)CSC(=S)N1CCCCCC1 (centres undefined),inactive
5,CN(CCC(Oc1ccc(C(F)(F)F)cc1)c1ccccc1)C(=S)SCCN1CCOCC1 (centres undefined),inactive
6,CN(CCC(Oc1ccc(C(F)(F)F)cc1)c1ccccc1)C(=S)SCC(O)CN1CCOCC1 (centres undefined),inactive

# Same assay, conditions: Lodderomyces parapsilosis, ATCC 22019, 48 h
row,Structure (SMILES),MIC
1,CN(C)CCSC(=S)N(C)CCC(Oc1ccc(C(F)(F)F)cc1)c1ccccc1 (centres undefined),50 µg/mL
2,CNCCC(Oc1ccc(C(F)(F)F)cc1)c1ccccc1 (centres undefined) [FLUOXETINE],50 µg/mL
3,CN(CCC(Oc1ccc(C(F)(F)F)cc1)c1ccccc1)C(=S)SCC(O)CN1CCCC1 (centres undefined),50 µg/mL
4,CCN(CC)CC(O)CSC(=S)N(C)CCC(Oc1ccc(C(F)(F)F)cc1)c1ccccc1 (centres undefined),50 µg/mL
5,CN(CCC(Oc1ccc(C(F)(F)F)cc1)c1ccccc1)C(=S)SCC(O)CN1CCCCC1 (centres undefined),50 µg/mL
6,CN1CCN(CC(O)CSC(=S)N(C)CCC(Oc2ccc(C(F)(F)F)cc2)c2ccccc2)CC1 (centres undefined),50 µg/mL

# System: Candida albicans
# Experiment: Antifungal activity against Candida albicans after 48 hrs by broth microdilution technique
# Assay type: functional
# Conditions: not given
Structure (SMILES),MIC,Activity
CN(C)CCSC(=S)N(C)CCC(Oc1ccc(C(F)(F)F)cc1)c1ccccc1 (centres undefined),50 µg/mL,
CNCCC(Oc1ccc(C(F)(F)F)cc1)c1ccccc1 (centres undefined) [FLUOXETINE],50 µg/mL,
CN(CCC(Oc1ccc(C(F)(F)F)cc1)c1ccccc1)C(=S)SCC(O)CN1CCCC1 (centres undefined),,inactive
CCN(CC)CC(O)CSC(=S)N(C)CCC(Oc1ccc(C(F)(F)F)cc1)c1ccccc1 (centres undefined),,inactive
Cc1ncc([N+](=O)[O-])n1CCO [METRONIDAZOLE],,inactive
CN(CCC(Oc1ccc(C(F)(F)F)cc1)c1ccccc1)CC(O)CSC(=S)N(C)Cc1ccccc1 (centres undefined),,inactive
CN(CCC(Oc1ccc(C(F)(F)F)cc1)c1ccccc1)CC(O)CSC(=S)N1CCCCC1 (centres undefined),,inactive
CN(CCC(Oc1ccc(C(F)(F)F)cc1)c1ccccc1)CC(O)CSC(=S)N1CCCCCC1 (centres undefined),,inactive
CN(CCC(Oc1ccc(C(F)(F)F)cc1)c1ccccc1)C(=S)SCCN1CCOCC1 (centres undefined),,inactive
CN(CCC(Oc1ccc(C(F)(F)F)cc1)c1ccccc1)C(=S)SCC(O)CN1CCOCC1 (centres undefined),,inactive
CN(CCC(Oc1ccc(C(F)(F)F)cc1)c1ccccc1)C(=S)SCC(O)CN1CCCCC1 (centres undefined),,inactive
CN1CCN(CC(O)CSC(=S)N(C)CCC(Oc2ccc(C(F)(F)F)cc2)c2ccccc2)CC1 (centres undefined),50 µg/mL,

# System: not listed separately
# Experiment: (§1) Spermicidal activity in liquefied human semen assessed as drug level required to kill 100% sperm in 20 seconds
# Assay type: functional
# Conditions: not given
row,Structure (SMILES),MEC
1,CN(C)CCSC(=S)N(C)CCC(Oc1ccc(C(F)(F)F)cc1)c1ccccc1 (centres undefined),1%
2,CN(CCC(Oc1ccc(C(F)(F)F)cc1)c1ccccc1)C(=S)SCC(O)CN1CCCC1 (centres undefined),0.5%
3,CCN(CC)CC(O)CSC(=S)N(C)CCC(Oc1ccc(C(F)(F)F)cc1)c1ccccc1 (centres undefined),0.5%
4,CN1CCN(CC(O)CSC(=S)N(C)CCC(Oc2ccc(C(F)(F)F)cc2)c2ccccc2)CC1 (centres undefined),0.5%

# System: Sperm
# Experiment: as §1
# Assay type: functional
# Conditions: not given
row,Structure (SMILES),Activity
1,Cc1ncc([N+](=O)[O-])n1CCO [METRONIDAZOLE],inactive
2,CN(CCC(Oc1ccc(C(F)(F)F)cc1)c1ccccc1)CC(O)CSC(=S)N(C)Cc1ccccc1 (centres undefined),inactive
3,CN(CCC(Oc1ccc(C(F)(F)F)cc1)c1ccccc1)CC(O)CSC(=S)N1CCCCC1 (centres undefined),inactive
4,CN(CCC(Oc1ccc(C(F)(F)F)cc1)c1ccccc1)CC(O)CSC(=S)N1CCCCCC1 (centres undefined),inactive
5,CN(CCC(Oc1ccc(C(F)(F)F)cc1)c1ccccc1)C(=S)SCCN1CCOCC1 (centres undefined),inactive
6,CN(CCC(Oc1ccc(C(F)(F)F)cc1)c1ccccc1)C(=S)SCC(O)CN1CCOCC1 (centres undefined),inactive
7,CN(CCC(Oc1ccc(C(F)(F)F)cc1)c1ccccc1)C(=S)SCC(O)CN1CCCCC1 (centres undefined),inactive

# System: Trichomonas vaginalis
# Experiment: Antitrichomonas activity against Trichomonas vaginalis after 48 hrs by trypan blue staining
# Assay type: functional
# Conditions: not given
# Procedure, shortened: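 Trichomonas vaginalis was grown in TYM medium and used in log phase, one day after routine subculture. Compounds in DMSO stock were serially diluted in TYM medium, with DMSO/TYM as vehicle control. Wells received 5 × 10³ trophozoites and were incubated anaerobically at 37 °C. Viability was scored daily by trypan blue and cell counts, and MIC was read at 48 h. Finer dilutions were then retested, and the final MIC was taken from a concentration versus viable-trophozoite-number curve.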
row,Structure (SMILES),MIC
1,CN(C)CCSC(=S)N(C)CCC(Oc1ccc(C(F)(F)F)cc1)c1ccccc1 (centres undefined),52 µg/mL
2,CNCCC(Oc1ccc(C(F)(F)F)cc1)c1ccccc1 (centres undefined) [FLUOXETINE],28 µg/mL
3,CN(CCC(Oc1ccc(C(F)(F)F)cc1)c1ccccc1)C(=S)SCC(O)CN1CCCC1 (centres undefined),6.95 µg/mL
4,CCN(CC)CC(O)CSC(=S)N(C)CCC(Oc1ccc(C(F)(F)F)cc1)c1ccccc1 (centres undefined),> 200 µg/mL
5,Cc1ncc([N+](=O)[O-])n1CCO [METRONIDAZOLE],0.54 µg/mL
6,CN1CCN(CC(O)CSC(=S)N(C)CCC(Oc2ccc(C(F)(F)F)cc2)c2ccccc2)CC1 (centres undefined),12 µg/mL

# System: Trichophyton mentagrophytes
# Experiment: Antifungal activity against Trichophyton mentagrophytes after 48 hrs by broth microdilution technique
# Assay type: functional
# Conditions: not given
Structure (SMILES),MIC,Activity
CN(C)CCSC(=S)N(C)CCC(Oc1ccc(C(F)(F)F)cc1)c1ccccc1 (centres undefined),6.25 µg/mL,
CNCCC(Oc1ccc(C(F)(F)F)cc1)c1ccccc1 (centres undefined) [FLUOXETINE],50 µg/mL,
CN(CCC(Oc1ccc(C(F)(F)F)cc1)c1ccccc1)C(=S)SCC(O)CN1CCCC1 (centres undefined),25 µg/mL,
CCN(CC)CC(O)CSC(=S)N(C)CCC(Oc1ccc(C(F)(F)F)cc1)c1ccccc1 (centres undefined),25 µg/mL,
Cc1ncc([N+](=O)[O-])n1CCO [METRONIDAZOLE],,inactive
CN(CCC(Oc1ccc(C(F)(F)F)cc1)c1ccccc1)CC(O)CSC(=S)N(C)Cc1ccccc1 (centres undefined),,inactive
CN(CCC(Oc1ccc(C(F)(F)F)cc1)c1ccccc1)CC(O)CSC(=S)N1CCCCC1 (centres undefined),,inactive
CN(CCC(Oc1ccc(C(F)(F)F)cc1)c1ccccc1)CC(O)CSC(=S)N1CCCCCC1 (centres undefined),,inactive
CN(CCC(Oc1ccc(C(F)(F)F)cc1)c1ccccc1)C(=S)SCCN1CCOCC1 (centres undefined),,inactive
CN(CCC(Oc1ccc(C(F)(F)F)cc1)c1ccccc1)C(=S)SCC(O)CN1CCOCC1 (centres undefined),,inactive
CN(CCC(Oc1ccc(C(F)(F)F)cc1)c1ccccc1)C(=S)SCC(O)CN1CCCCC1 (centres undefined),50 µg/mL,
CN1CCN(CC(O)CSC(=S)N(C)CCC(Oc2ccc(C(F)(F)F)cc2)c2ccccc2)CC1 (centres undefined),25 µg/mL,

# System: Cryptococcus neoformans
# Experiment: Antifungal activity against Cryptococcus neoformans after 48 hrs by broth microdilution technique
# Assay type: functional
# Conditions: not given
Structure (SMILES),MIC,Activity
CN(C)CCSC(=S)N(C)CCC(Oc1ccc(C(F)(F)F)cc1)c1ccccc1 (centres undefined),50 µg/mL,
CNCCC(Oc1ccc(C(F)(F)F)cc1)c1ccccc1 (centres undefined) [FLUOXETINE],25 µg/mL,
CN(CCC(Oc1ccc(C(F)(F)F)cc1)c1ccccc1)C(=S)SCC(O)CN1CCCC1 (centres undefined),,inactive
CCN(CC)CC(O)CSC(=S)N(C)CCC(Oc1ccc(C(F)(F)F)cc1)c1ccccc1 (centres undefined),,inactive
Cc1ncc([N+](=O)[O-])n1CCO [METRONIDAZOLE],,inactive
CN(CCC(Oc1ccc(C(F)(F)F)cc1)c1ccccc1)CC(O)CSC(=S)N(C)Cc1ccccc1 (centres undefined),,inactive
CN(CCC(Oc1ccc(C(F)(F)F)cc1)c1ccccc1)CC(O)CSC(=S)N1CCCCC1 (centres undefined),25 µg/mL,
CN(CCC(Oc1ccc(C(F)(F)F)cc1)c1ccccc1)CC(O)CSC(=S)N1CCCCCC1 (centres undefined),,inactive
CN(CCC(Oc1ccc(C(F)(F)F)cc1)c1ccccc1)C(=S)SCCN1CCOCC1 (centres undefined),,inactive
CN(CCC(Oc1ccc(C(F)(F)F)cc1)c1ccccc1)C(=S)SCC(O)CN1CCOCC1 (centres undefined),,inactive
CN(CCC(Oc1ccc(C(F)(F)F)cc1)c1ccccc1)C(=S)SCC(O)CN1CCCCC1 (centres undefined),,inactive
CN1CCN(CC(O)CSC(=S)N(C)CCC(Oc2ccc(C(F)(F)F)cc2)c2ccccc2)CC1 (centres undefined),25 µg/mL,

# System: Aspergillus fumigatus
# Experiment: Antifungal activity against Aspergillus fumigatus after 48 hrs by broth microdilution technique
# Assay type: functional
# Conditions: not given
Structure (SMILES),MIC,Activity
CN(C)CCSC(=S)N(C)CCC(Oc1ccc(C(F)(F)F)cc1)c1ccccc1 (centres undefined),25 µg/mL,
CNCCC(Oc1ccc(C(F)(F)F)cc1)c1ccccc1 (centres undefined) [FLUOXETINE],,inactive
CN(CCC(Oc1ccc(C(F)(F)F)cc1)c1ccccc1)C(=S)SCC(O)CN1CCCC1 (centres undefined),50 µg/mL,
CCN(CC)CC(O)CSC(=S)N(C)CCC(Oc1ccc(C(F)(F)F)cc1)c1ccccc1 (centres undefined),50 µg/mL,
Cc1ncc([N+](=O)[O-])n1CCO [METRONIDAZOLE],,inactive
CN(CCC(Oc1ccc(C(F)(F)F)cc1)c1ccccc1)CC(O)CSC(=S)N(C)Cc1ccccc1 (centres undefined),,inactive
CN(CCC(Oc1ccc(C(F)(F)F)cc1)c1ccccc1)CC(O)CSC(=S)N1CCCCC1 (centres undefined),,inactive
CN(CCC(Oc1ccc(C(F)(F)F)cc1)c1ccccc1)CC(O)CSC(=S)N1CCCCCC1 (centres undefined),,inactive
CN(CCC(Oc1ccc(C(F)(F)F)cc1)c1ccccc1)C(=S)SCCN1CCOCC1 (centres undefined),,inactive
CN(CCC(Oc1ccc(C(F)(F)F)cc1)c1ccccc1)C(=S)SCC(O)CN1CCOCC1 (centres undefined),50 µg/mL,
CN(CCC(Oc1ccc(C(F)(F)F)cc1)c1ccccc1)C(=S)SCC(O)CN1CCCCC1 (centres undefined),,inactive
CN1CCN(CC(O)CSC(=S)N(C)CCC(Oc2ccc(C(F)(F)F)cc2)c2ccccc2)CC1 (centres undefined),25 µg/mL,
